≈ marks a conversion by molar mass, not a printed value.
Experiments:
Type in all cases: functional, Salmonella enterica subsp. enterica serovar Typhimurium
Salmonella typhimurium [1] = assay: Antimicrobial activity against Salmonella enterica serovar Typhimurium S21 acrAB::Kan
Procedure, shortened: (§1)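 MICs by automated broth microdilution panels, interpreted to CLSI broth microdilution standards. Ciprofloxacin additionally tested by agar dilution across 0.0075 to 128 μg/ml. Quality control strains: E. coli ATCC 25922 and 35218, Enterococcus faecalis ATCC 29212, S. aureus ATCC 29213, P. aeruginosa ATCC 27853. Test strains are kanamycin-marked deletion mutants of ground-beef isolate S21.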

Salmonella typhimurium [2] = assay: Antimicrobial activity against Salmonella enterica serovar Typhimurium S21-4 gyrA+ with ParC S80I mutation
Procedure, shortened: (§2)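 MICs measured by broth microdilution on the Sensititre automated system and interpreted by CLSI broth microdilution standards. Ciprofloxacin was also tested by agar dilution, widening the range to 0.0075–128 μg/ml. Quality control strains were E. coli ATCC 25922 and 35218, E. faecalis ATCC 29212, S. aureus ATCC 29213 and P. aeruginosa ATCC 27853.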

Salmonella typhimurium [3] = assay: Antimicrobial activity against Salmonella enterica serovar Typhimurium S21-1 gyrA+; procedure, shortened: as §2
Salmonella typhimurium [4] = assay: Antimicrobial activity against Salmonella enterica serovar Typhimurium CHS14 with GyrA D87G mutation; procedure, shortened: as §2
Salmonella typhimurium [5] = assay: Antimicrobial activity against Salmonella enterica serovar Typhimurium S21-1 tolC::Kan with GyrA S83F mutation; procedure, shortened: as §2
Salmonella typhimurium [6] = assay: Antimicrobial activity against Salmonella enterica serovar Typhimurium CS3 tolC::Kan with GyrA S83F, D87N, parC S80I mutation; procedure, shortened: as §2
Salmonella typhimurium [7] = assay: Antimicrobial activity against Salmonella enterica serovar Typhimurium S21 tolC::Kan; procedure, shortened: as §1
Salmonella typhimurium [8] = assay: Antimicrobial activity against Salmonella enterica serovar Typhimurium CHS14 acrAB::Kan with GyrA D87G mutation; procedure, shortened: as §2
Salmonella typhimurium [9] = assay: Antimicrobial activity against Salmonella enterica serovar Typhimurium CS1 acrAB::Kan with GyrA S83F, D87N, ParC S80I mutation; procedure, shortened: as §2
Salmonella typhimurium [10] = assay: Antimicrobial activity against Salmonella enterica serovar Typhimurium CHS14 gyrA+ with GyrA D87G mutation; procedure, shortened: as §2
Salmonella typhimurium [11] = assay: Antimicrobial activity against Salmonella enterica serovar Typhimurium S21-2 tolC::Kan with GyrA S83F, ParC S80I mutation; procedure, shortened: as §2
Salmonella typhimurium [12] = assay: Antimicrobial activity against Salmonella enterica serovar Typhimurium CS9 with GyrA S83F, D87N, ParC S80I mutation; procedure, shortened: as §2
Salmonella typhimurium [13] = assay: Antimicrobial activity against Salmonella enterica serovar Typhimurium S21-4 acrAB::Kan with GyrA S83F, ParC S80I mutation; procedure, shortened: as §2
Salmonella typhimurium [14] = assay: Antimicrobial activity against Salmonella enterica serovar Typhimurium CHS18 gyrA+ with GyrA S38F mutation; procedure, shortened: as §2
Salmonella typhimurium [15] = assay: Antimicrobial activity against Salmonella enterica serovar Typhimurium S21-2 acrAB::Kan with GyrA S83F, ParC S80I mutation; procedure, shortened: as §2
Salmonella typhimurium [16] = assay: Antimicrobial activity against Salmonella enterica serovar Typhimurium CS1 gyrA+ with GyrA S83F, D87N, ParC S80I mutation; procedure, shortened: as §2
Salmonella typhimurium [17] = assay: Antimicrobial activity against Salmonella enterica serovar Typhimurium CS3 with GyrA S83F, D87N, ParC S80I mutation; procedure, shortened: as §2
Salmonella typhimurium [18] = assay: Antimicrobial activity against Salmonella enterica serovar Typhimurium CHS38 with GyrA D87G mutation; procedure, shortened: as §2
Salmonella typhimurium [19] = assay: Antimicrobial activity against Salmonella enterica serovar Typhimurium CHS38 gyrA+ with GyrA D87G mutation; procedure, shortened: as §2
Salmonella typhimurium [20] = assay: Antimicrobial activity against Salmonella enterica serovar Typhimurium CHS18 acrAB::Kan with GyrA S38F mutation; procedure, shortened: as §2
Salmonella typhimurium [21] = assay: Antimicrobial activity against Salmonella enterica serovar Typhimurium S21-4 with GyrA S83F, ParC S80I mutation; procedure, shortened: as §2
Salmonella typhimurium [22] = assay: Antimicrobial activity against Salmonella enterica serovar Typhimurium CS9 acrAB::Kan with GyrA S83F, D87N, ParC S80I mutation; procedure, shortened: as §2
Salmonella typhimurium [23] = assay: Antimicrobial activity against Salmonella enterica serovar Typhimurium S21-3 gyrA+ with ParC S80I mutation; procedure, shortened: as §2
Salmonella typhimurium [24] = assay: Antimicrobial activity against Salmonella enterica serovar Typhimurium CHS14 tolC::Kan with GyrA D87G mutant; procedure, shortened: as §2
Salmonella typhimurium [25] = assay: Antimicrobial activity against Salmonella enterica serovar Typhimurium CHS18 tolC::Kan with GyrA S38F mutation; procedure, shortened: as §2
Salmonella typhimurium [26] = assay: Antimicrobial activity against Salmonella enterica serovar Typhimurium S21-2 with GyrA S83F, ParC S80I mutation; procedure, shortened: as §2
Salmonella typhimurium [27] = assay: Antimicrobial activity against Salmonella enterica serovar Typhimurium CS9 gyrA+ with GyrA S83F, D87N, ParC S80I mutation; procedure, shortened: as §2
Salmonella typhimurium [28] = assay: Antimicrobial activity against Salmonella enterica serovar Typhimurium S21-1 GyrA S83F mutant; procedure, shortened: as §2
Salmonella typhimurium [29] = assay: Antimicrobial activity against Salmonella enterica serovar Typhimurium CS9 tolC::Kan with GyrA S83F, D87N, ParC S80I mutation; procedure, shortened: as §2
Salmonella typhimurium [30] = assay: Antimicrobial activity against Salmonella enterica serovar Typhimurium CHS18 with GyrA S38F mutation; procedure, shortened: as §2
Salmonella typhimurium [31] = assay: Antimicrobial activity against Salmonella enterica serovar Typhimurium CS1 tolC::Kan with GyrA S83F, D87N, ParC S80I mutation; procedure, shortened: as §2
Salmonella typhimurium [32] = assay: Antimicrobial activity against Salmonella enterica serovar Typhimurium S21-3 tolC::Kan with GyrA S83F, ParC S80I mutation; procedure, shortened: as §2
Salmonella typhimurium [33] = assay: Antimicrobial activity against Salmonella enterica serovar Typhimurium S21-3 acrAB::Kan with GyrA S83F, ParC S80I mutation; procedure, shortened: as §2
Salmonella typhimurium [34] = assay: Antimicrobial activity against Salmonella enterica serovar Typhimurium CS3 acrAB::Kan with GyrA S83F, D87N, ParC S80I mutation; procedure, shortened: as §2
Salmonella typhimurium [35] = assay: Antimicrobial activity against Salmonella enterica serovar Typhimurium S21 gyrA+; procedure, shortened: as §2
Salmonella typhimurium [36] = assay: Antimicrobial activity against Salmonella enterica serovar Typhimurium CHS38 acrAB::Kan with GyrA D87G mutation; procedure, shortened: as §2
Salmonella typhimurium [37] = assay: Antimicrobial activity against Salmonella enterica serovar Typhimurium GyrA S21-1 acrAB::Kan with GyrA S83F mutation; procedure, shortened: as §2
Salmonella typhimurium [38] = assay: Antimicrobial activity against Salmonella enterica serovar Typhimurium S21-4 tolC::Kan with GyrA S83F, ParC S80I mutation; procedure, shortened: as §2
Salmonella typhimurium [39] = assay: Antimicrobial activity against Salmonella enterica serovar Typhimurium S21-2 gyrA+ with ParC S80I mutation; procedure, shortened: as §2
Salmonella typhimurium [40] = assay: Antimicrobial activity against Salmonella enterica serovar Typhimurium CS3 gyrA+ with GyrA S83F, D87N, ParC S80I mutation; procedure, shortened: as §2
Salmonella typhimurium [41] = assay: Antimicrobial activity against Salmonella enterica serovar Typhimurium S21; procedure, shortened: as §2
Salmonella typhimurium [42] = assay: Antimicrobial activity against Salmonella enterica serovar Typhimurium CHS38 tolC::Kan with GyrA D87G mutation; procedure, shortened: as §2
Salmonella typhimurium [43] = assay: Antimicrobial activity against Salmonella enterica serovar Typhimurium S21-3 with GyrA S83F, ParC S80I mutation; procedure, shortened: as §2
Salmonella typhimurium [44] = assay: Antimicrobial activity against Salmonella enterica serovar Typhimurium CS1 with GyrA S83F, D87N, ParC S80I mutation; procedure, shortened: as §2

`O=C(O)c1cn(C2CC2)c2cc(N3CCNCC3)c(F)cc2c1=O` [CIPROFLOXACIN] was tested. Which MIC (Salmonella typhimurium [1]) did it give?
Its MIC is less than 0.015 mg/L.

And the MIC (Salmonella typhimurium [2])?
Its MIC is 4 mg/L (≈ 12.1 µM).

What about the MIC (Salmonella typhimurium [3]) of the same molecule?
The MIC was 0.015 mg/L (≈ 0.0453 µM).

What about the MIC (Salmonella typhimurium [4]) of the same molecule?
The MIC was 0.12 mg/L (≈ 0.362 µM).

And the MIC (Salmonella typhimurium [5])?
The MIC was 0.06 mg/L (≈ 0.181 µM).

What about the MIC (Salmonella typhimurium [6]) of the same molecule?
The MIC was 2 mg/L (≈ 6.04 µM).

What about the MIC (Salmonella typhimurium [7]) of the same molecule?
Its MIC is less than 0.015 mg/L.

What about the MIC (Salmonella typhimurium [8]) of the same molecule?
Its MIC is less than 0.015 mg/L.

What about the MIC (Salmonella typhimurium [9]) of the same molecule?
The MIC was 4 mg/L (≈ 12.1 µM).

And the MIC (Salmonella typhimurium [10])?
The MIC was less than 0.015 mg/L.

What about the MIC (Salmonella typhimurium [11]) of the same molecule?
Its MIC is 0.12 mg/L (≈ 0.362 µM).

And the MIC (Salmonella typhimurium [12])?
The MIC was 16 mg/L (≈ 48.3 µM).

And the MIC (Salmonella typhimurium [13])?
The MIC was 0.25 mg/L (≈ 0.754 µM).

And the MIC (Salmonella typhimurium [14])?
Its MIC is 0.06 mg/L (≈ 0.181 µM).

What about the MIC (Salmonella typhimurium [15]) of the same molecule?
Its MIC is 0.12 mg/L (≈ 0.362 µM).

And the MIC (Salmonella typhimurium [16])?
The MIC was 0.03 mg/L (≈ 0.0905 µM).

What about the MIC (Salmonella typhimurium [17]) of the same molecule?
Its MIC is 16 mg/L (≈ 48.3 µM).

What about the MIC (Salmonella typhimurium [18]) of the same molecule?
The MIC was 0.06 mg/L (≈ 0.181 µM).

What about the MIC (Salmonella typhimurium [19]) of the same molecule?
Its MIC is less than 0.015 mg/L.

What about the MIC (Salmonella typhimurium [20]) of the same molecule?
The MIC was 0.03 mg/L (≈ 0.0905 µM).

What about the MIC (Salmonella typhimurium [21]) of the same molecule?
The MIC was 256 mg/L (≈ 773 µM).

And the MIC (Salmonella typhimurium [22])?
Its MIC is 4 mg/L (≈ 12.1 µM).

What about the MIC (Salmonella typhimurium [23]) of the same molecule?
The MIC was 2 mg/L (≈ 6.04 µM).

And the MIC (Salmonella typhimurium [24])?
Its MIC is less than 0.015 mg/L.

What about the MIC (Salmonella typhimurium [25]) of the same molecule?
The MIC was 0.03 mg/L (≈ 0.0905 µM).

And the MIC (Salmonella typhimurium [26])?
Its MIC is 4 mg/L (≈ 12.1 µM).

What about the MIC (Salmonella typhimurium [27]) of the same molecule?
Its MIC is 0.03 mg/L (≈ 0.0905 µM).

What about the MIC (Salmonella typhimurium [28]) of the same molecule?
Its MIC is 0.25 mg/L (≈ 0.754 µM).

And the MIC (Salmonella typhimurium [29])?
The MIC was 2 mg/L (≈ 6.04 µM).

And the MIC (Salmonella typhimurium [30])?
Its MIC is 0.12 mg/L (≈ 0.362 µM).

And the MIC (Salmonella typhimurium [31])?
The MIC was 2 mg/L (≈ 6.04 µM).

And the MIC (Salmonella typhimurium [32])?
Its MIC is 0.25 mg/L (≈ 0.754 µM).

What about the MIC (Salmonella typhimurium [33]) of the same molecule?
Its MIC is 0.25 mg/L (≈ 0.754 µM).

What about the MIC (Salmonella typhimurium [34]) of the same molecule?
The MIC was 4 mg/L (≈ 12.1 µM).

And the MIC (Salmonella typhimurium [35])?
The MIC was less than 0.015 mg/L.

What about the MIC (Salmonella typhimurium [36]) of the same molecule?
Its MIC is 0.03 mg/L (≈ 0.0905 µM).

What about the MIC (Salmonella typhimurium [37]) of the same molecule?
Its MIC is 0.06 mg/L (≈ 0.181 µM).

What about the MIC (Salmonella typhimurium [38]) of the same molecule?
The MIC was 0.25 mg/L (≈ 0.754 µM).

And the MIC (Salmonella typhimurium [39])?
The MIC was 0.25 mg/L (≈ 0.754 µM).

What about the MIC (Salmonella typhimurium [40]) of the same molecule?
The MIC was 0.03 mg/L (≈ 0.0905 µM).

What about the MIC (Salmonella typhimurium [41]) of the same molecule?
Its MIC is less than 0.015 mg/L.

And the MIC (Salmonella typhimurium [42])?
Its MIC is less than 0.015 mg/L.

And the MIC (Salmonella typhimurium [43])?
The MIC was 32 mg/L (≈ 96.6 µM).

What about the MIC (Salmonella typhimurium [44]) of the same molecule?
The MIC was 16 mg/L (≈ 48.3 µM).
